Assay results from ChEMBL document CHEMBL1136878, “6-amino-4-oxo-1,3-diphenyl-2-thioxo-1,2,3,4-tetrahydropyrimidine-5-carbonyl derivatives as a new class of potent inhibitors of Interleukin-8-induced neutrophil chemotaxis” (Bioorg Med Chem, 2009).
The source made the active and inactive calls. The rule behind the calls is not given here.

Assays:
Neutrophil [1] = assay: Inhibition of chemotaxis in human neutrophils assessed as inhibition of fMLP-induced migration by Boyden chamber assay; type: functional, cell-based
Method in brief: (§1)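 Donor blood neutrophils (dextran sedimentation, Ficoll-Hypaque, hypotonic lysis; >97% pure), preincubated with compound 15 min at room temperature. 4 × 10^5 cells in upper compartment of blind-well chamber, 3 µm cellulose ester filter. Lower compartment: IL-8 10^-9 M, fMLP 10^-8 M or C5a 10^-9 M. Incubation 37 °C, 45 min. Leading-front distance read at ×400, five fields/filter, duplicates. Net migration = stimulated minus spontaneous. IC50 by nonlinear regression, mean of ≥3 experiments.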

[2] = target: T1, C-X-C chemokine receptor type 2 (Homo sapiens) (UniProt P25025); assay: Binding affinity to CXCR2
T1 sequence (whole entry): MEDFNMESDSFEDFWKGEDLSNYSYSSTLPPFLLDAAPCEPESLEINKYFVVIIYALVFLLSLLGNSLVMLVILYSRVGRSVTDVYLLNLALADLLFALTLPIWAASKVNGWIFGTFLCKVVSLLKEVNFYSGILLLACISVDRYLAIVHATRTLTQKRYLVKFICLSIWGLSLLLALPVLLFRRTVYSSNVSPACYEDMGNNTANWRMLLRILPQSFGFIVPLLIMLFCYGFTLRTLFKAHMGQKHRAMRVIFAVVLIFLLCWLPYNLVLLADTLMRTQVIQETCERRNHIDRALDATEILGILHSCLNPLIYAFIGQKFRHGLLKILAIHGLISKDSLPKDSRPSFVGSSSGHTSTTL

[3] = target: T2, C-X-C chemokine receptor type 1 (Homo sapiens) (UniProt P25024); assay: Binding affinity to CXCR1
T2 sequence (whole entry): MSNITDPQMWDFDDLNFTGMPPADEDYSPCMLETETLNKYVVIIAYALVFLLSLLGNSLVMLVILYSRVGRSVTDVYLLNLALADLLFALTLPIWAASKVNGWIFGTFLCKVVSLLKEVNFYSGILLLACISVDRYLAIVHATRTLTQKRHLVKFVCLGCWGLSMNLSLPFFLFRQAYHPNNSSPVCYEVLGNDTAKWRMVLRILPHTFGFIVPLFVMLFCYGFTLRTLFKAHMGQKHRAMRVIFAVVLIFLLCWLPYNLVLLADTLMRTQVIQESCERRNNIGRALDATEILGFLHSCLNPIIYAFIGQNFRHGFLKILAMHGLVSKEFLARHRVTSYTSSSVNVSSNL

[4] = Cytotoxicity against human neutrophils assessed as cell viability by ethidium bromide-fluorescein diacetate test; type: cell-based, Neutrophil; set-up: concentration or dose not given beside the values; conditions: read-out: Activity
Method in brief: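 Neutrophils (2 × 10^6/mL) from healthy donor blood, incubated 2 h at 37 °C in CO2 atmosphere with compounds. Cells then stained with fluorescein diacetate/ethidium bromide in HBSS, 10 min at room temperature. Scored under UV dark-field: green = intact membrane (viable), red nucleus = necrotic; percentage viable cells.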

Neutrophil [5] = assay: Inhibition of chemotaxis in human neutrophils assessed as inhibition of IL8-induced migration by Boyden chamber assay; type: functional, cell-based; method in brief: as §1
Neutrophil [6] = assay: Inhibition of chemotaxis in human neutrophils assessed as inhibition of C5a-induced migration by Boyden chamber assay; type: functional, cell-based; method in brief: as §1
Mus musculus [7] = assay: Inhibition of chemotaxis in zymosan-induced peritonitis Swiss mouse model assessed as number of peritoneal granulocytes per cavity at 3 mg/kg, po pretreated 1 hr before zymosan-challenge measured 4 hrs post inducer challenge (Rvb=27.1+/-3.5 million); type: functional
Mus musculus [8] = assay: Inhibition of chemotaxis in zymosan-induced peritonitis Swiss mouse model assessed as peritoneal protein concentration at 3 mg/kg, po pretreated 1 hr before zymosan-challenge measured 4 hrs post inducer challenge (Rvb=1961+/-160 µg/mL)
Mus musculus [9] = assay: Inhibition of chemotaxis in zymosan-induced peritonitis Swiss mouse model assessed as number of peritoneal cells per cavity at 3 mg/kg, po pretreated 1 hr before zymosan-challenge measured 4 hrs post inducer challenge (Rvb=31.5+/-1.2 million); type: functional
Mus musculus [10] = assay: Inhibition of chemotaxis in zymosan-induced peritonitis Swiss mouse model assessed as peritoneal protein concentration at 50 mg/kg, po pretreated 1 hr before zymosan-challenge measured 4 hrs post inducer challenge (Rvb=1961+/-[…]); type: functional
Mus musculus [11] = assay: Inhibition of chemotaxis in zymosan-induced peritonitis Swiss mouse model assessed as number of peritoneal granulocytes per cavity at 50 mg/kg, po pretreated 1 hr before zymosan-challenge measured 4 hrs post inducer challenge (Rvb=27.1+/-3.5 million); type: functional
Mus musculus [12] = assay: Inhibition of chemotaxis in zymosan-induced peritonitis Swiss mouse model assessed as number of peritoneal cells per cavity at 50 mg/kg, po pretreated 1 hr before zymosan-challenge measured 4 hrs post inducer challenge (Rvb=31.5+/-1.2 million); type: functional

Compound | IC50 (Neutrophil [5]) [nM] | Activity (Neutrophil [1]) | viability [4] [%] | further results
CCOC(=O)c1c(NCCCN(C)C)n(-c2ccccc2)c(=S)n(-c2ccccc2)c1=O | 3.89 | inactive | ≥ 94 | –
CC(=O)c1c(NCCN(C)C)n(-c2ccccc2)c(=S)n(-c2ccccc2)c1=O | 6.86 | inactive | ≥ 94 | –
CC(=O)c1c(N2CCN(C)CC2)n(-c2ccccc2)c(=S)n(-c2ccccc2)c1=O | 14.8 | inactive | ≥ 94 | –
COC(=O)c1c(NCCc2c[nH]c3ccccc23)n(-c2ccccc2)c(=S)n(-c2ccccc2)c1=O | 29.6 | inactive | ≥ 94 | –
CCOC(=O)c1c(NCCN2CCCCC2)n(-c2ccccc2)c(=S)n(-c2ccccc2)c1=O | 85.4 | inactive | ≥ 94 | –
CCOC(=O)c1c(NCCN2CCOCC2)n(-c2ccccc2)c(=S)n(-c2ccccc2)c1=O | 172 | inactive | ≥ 94 | –
COC(=O)c1c(NCC(OC)OC)n(-c2ccccc2)c(=S)n(-c2ccccc2)c1=O | 31.2 | inactive | ≥ 94 | –
COC(=O)c1c(NCCN(C)C)n(-c2ccccc2)c(=S)n(-c2ccccc2)c1=O | 3.32 | inactive | ≥ 94 | –
C[C@@H]1C[C@H]2[C@@H]3CCC4=CC(=O)C=C[C@]4(C)[C@@]3(F)[C@@H](O)C[C@]2(C)[C@@]1(O)C(=O)CO [DEXAMETHASONE] | – | – | – | Activity (Mus musculus [7]): 18.5 million; Activity (Mus musculus [8]): 1400 µg/mL; Activity (Mus musculus [9]): 22 million
COC(=O)c1c(NCCc2ccc(S(N)(=O)=O)cc2)n(-c2ccccc2)c(=S)n(-c2ccccc2)c1=O | 10.8 | inactive | ≥ 94 | –

Second part, led by results:

IC50 (Neutrophil [5]) [nM] | Compound | Activity (Neutrophil [1]) | viability [4] [%] | further results
1.36 | CCOC(=O)c1c(NCCOC)n(-c2ccccc2)c(=S)n(-c2ccccc2)c1=O | inactive | ≥ 94 | Activity [2]: inactive; Activity [3]: inactive
0.49 | CCOC(=O)c1c(NCCc2ccccn2)n(-c2ccccc2)c(=S)n(-c2ccccc2)c1=O | inactive | ≥ 94 | Activity [2]: inactive; Activity [3]: inactive
0.18 | CC(C)OC(=O)c1c(NCCN(C)C)n(-c2ccccc2)c(=S)n(-c2ccccc2)c1=O | inactive | ≥ 94 | Activity (Neutrophil [6]): inactive
0.21 | CCN(CC)CCNc1c(C(=O)OC(C)C)c(=O)n(-c2ccccc2)c(=S)n1-c1ccccc1 | inactive | ≥ 94 | Activity (Neutrophil [6]): inactive
0.61 | CCOC(=O)c1c(NCCNc2ccccc2)n(-c2ccccc2)c(=S)n(-c2ccccc2)c1=O | inactive | ≥ 94 | Activity [2]: inactive; Activity [3]: inactive
0.1 | CCOC(=O)c1c(NCCN(C)C)n(-c2ccccc2)c(=S)n(-c2ccccc2)c1=O | inactive | ≥ 94 | Activity (Neutrophil [6]): inactive
1.61 | CCOC(=O)c1c(NCCC2CCCN2C)n(-c2ccccc2)c(=S)n(-c2ccccc2)c1=O (stereo unspecified) | inactive | ≥ 94 | Activity [2]: inactive; Activity [3]: inactive
0.02 | CCOC(=O)c1c(NCCN(CC)CC)n(-c2ccccc2)c(=S)n(-c2ccccc2)c1=O | inactive | ≥ 94 | Activity [2]: inactive; Activity [3]: inactive; Activity (Neutrophil [6]): inactive; Activity (Mus musculus [10]): 1520 µg/mL; Activity (Mus musculus [11]): 17.7 million; Activity (Mus musculus [12]): 23.8 million
